Assay results of several laboratories.
Protocols differ between the studies behind these lines.
Target: Serine/threonine-protein kinase Nek9 (NEK9, Homo sapiens, UniProt Q8TD19)
Residues used in one study (Q8TD19 1-979): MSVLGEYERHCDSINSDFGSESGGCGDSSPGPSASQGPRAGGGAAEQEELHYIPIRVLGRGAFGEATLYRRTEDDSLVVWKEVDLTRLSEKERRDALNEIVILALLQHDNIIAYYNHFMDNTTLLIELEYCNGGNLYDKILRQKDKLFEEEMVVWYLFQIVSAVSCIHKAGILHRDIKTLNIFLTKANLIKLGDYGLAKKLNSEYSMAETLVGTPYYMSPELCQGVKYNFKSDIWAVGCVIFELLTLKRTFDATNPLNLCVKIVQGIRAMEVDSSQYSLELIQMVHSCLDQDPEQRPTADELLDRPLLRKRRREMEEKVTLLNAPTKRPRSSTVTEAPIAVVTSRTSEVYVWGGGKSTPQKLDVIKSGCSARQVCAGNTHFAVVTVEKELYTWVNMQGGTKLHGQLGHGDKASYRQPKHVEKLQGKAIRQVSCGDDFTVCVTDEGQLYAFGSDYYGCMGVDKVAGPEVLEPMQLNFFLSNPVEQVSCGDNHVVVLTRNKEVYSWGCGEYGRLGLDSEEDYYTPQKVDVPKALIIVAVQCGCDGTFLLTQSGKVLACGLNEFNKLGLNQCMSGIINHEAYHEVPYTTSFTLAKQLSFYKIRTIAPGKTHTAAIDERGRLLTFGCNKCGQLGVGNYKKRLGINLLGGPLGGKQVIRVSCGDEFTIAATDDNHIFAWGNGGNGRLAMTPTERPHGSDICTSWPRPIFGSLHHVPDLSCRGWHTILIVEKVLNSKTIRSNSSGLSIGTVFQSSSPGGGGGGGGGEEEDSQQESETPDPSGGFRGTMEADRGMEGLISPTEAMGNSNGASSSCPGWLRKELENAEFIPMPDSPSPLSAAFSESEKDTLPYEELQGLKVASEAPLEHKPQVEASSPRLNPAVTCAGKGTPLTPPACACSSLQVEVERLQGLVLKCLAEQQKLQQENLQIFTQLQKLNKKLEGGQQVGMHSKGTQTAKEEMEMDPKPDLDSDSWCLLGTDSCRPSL

| Compound | effect on | action | method | concentration | measurement | result |
| --- | --- | --- | --- | --- | --- | --- |
| Cc1cnc(NC2CCOCC2)nc1-n1cnc(C(=O)NC(CN)c2cc(F)cc(Cl)c2)c1 (stereo not drawn) | enzyme activity | inhibitor | radiometric | 1 µM | remaining activity | 101% |
| CS(=O)(=O)CCNCc1ccc(-c2ccc3ncnc(Nc4ccc(OCc5cccc(F)c5)c(Cl)c4)c3c2)o1 | cell-free assay | – | – | 0.5 µM | remaining signal | 100% |
| CN1CC(Oc2cnc(C#N)cc2-c2ccn3nc(NC(=O)C4CC4)cc3c2)C1 | enzyme activity | inhibitor | – | 1 µM | inhibition | -3% |
| CNCc1ccccc1-c1csc([C@H](C)Nc2nc(C)nc3cc(OC)c(OC)cc23)c1 | cell-free assay | – | competition with immobilised ligand | 1 µM | remaining binding | 100% |
| COc1cc2ncnc(Nc3ccc(Oc4ccccc4)c(C)c3C)c2cc1OC | enzyme activity | inhibitor | – | 1 µM | inhibition | 5% |
| Nc1c(C(=O)NCc2ccc(C(=O)NCCCC3CCCCC3)cc2)cnn1-c1ccccc1 | cell-free assay | – | competition with immobilised ligand | 0.1 µM | remaining binding | 100% |
| CC/C(=N\NC(=O)NCc1cccc(O)c1)c1ccc(O)c(C)c1O | enzyme activity | inhibitor | – | 0.1 µM | inhibition | -2.8% |
| Cc1ccc(C(=O)Nc2ccc(CN3CCN(C)CC3)c(C(F)(F)F)c2)cc1C#Cc1cnc2cccnn12 | enzyme activity | inhibitor | – | 23.5 nM | remaining activity | 100% |
| CC(C)(O)[C@H]1CC[C@H](Nc2ccc3ncc(-c4cccc(C(F)(F)F)c4)n3n2)CC1 | enzyme activity | inhibitor | – | 1 µM | remaining activity | 79.5% |
| CCCOc1ccc([C@@H]2[C@@H](C(=O)O)[C@H](c3ccc4c(c3)OCO4)CN2CC(=O)Nc2c(CC)cccc2CC)cc1 | cell-free assay | – | competition with immobilised ligand | 1 µM | remaining binding | 100% |
| CC(C)(C)c1nc2c(s1)c1nc(N)ncc1c1ccc(NS(=O)(=O)c3c(F)cccc3F)c(F)c12 | enzyme activity | inhibitor | radiometric | 1 µM | remaining activity | 96% |
| CCOc1cc(-c2nncn2C)ccc1Nc1ncc2cc(C)nc(NCC(C)(C)C)c2n1 | enzyme activity | inhibitor | FRET | 1 µM | inhibition | < 15% |
| Oc1cccc(-c2nc(N3CCOCC3)c3oc4ncccc4c3n2)c1 | cell-free assay | – | – | 0.5 µM | remaining signal | 99.3% |
| O=c1nc(-c2ccccn2)sc2ccccc12 | binding | – | competition with immobilised ligand | 1 µM | remaining binding | 96% |
| O=C1Nc2ccc(Cl)cc2C1=Cc1cc(Cl)c(O)c(Cl)c1 | cell-free assay | – | – | 0.5 µM | remaining signal | 103% |
| Cc1ccc(NC(=O)c2ccc(C)c(C(F)(F)F)c2)cc1C#Cc1nn(C2CCC(O)CC2)c2ncnc(N)c12 (stereo not drawn) | cell-free assay | – | – | 10 µM | remaining signal | 59% |
| O=C1NC(=O)c2cc(Nc3ccc(F)cc3)c(Nc3ccc(F)cc3)cc21 | cell-free assay | – | – | 0.5 µM | remaining signal | 107% |
| O=C(NCc1ncc(C(F)(F)F)cc1Cl)c1ccc2c(c1)C1(CCS(=O)(=O)CC1)[C@H](C1CC1)N2S(=O)(=O)c1ccc(F)cc1 | cell-free assay | – | competition with immobilised ligand | 1 µM | remaining binding | 100% |
